According to ChEMBL document CHEMBL1142314, “alpha- and beta-substituted phosphonate analogs of LPA as autotaxin inhibitors” (Bioorg Med Chem, 2008):

Key:
[1] = target: Autotaxin (Homo sapiens) (UniProt Q13822); assay: Inhibition of autotaxin assessed as residual enzyme activity at 1 uM relative to control
Summary of the method: (§1)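 ATX activity measured with the compound present at 1 μM, 10 μM or 100 μM. Activity without compound served as the standard (100%), and results are reported as percent residual ATX activity.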

[2] = target: Autotaxin (Homo sapiens) (UniProt Q13822); assay: Inhibition of autotaxin assessed as residual enzyme activity at 10 uM relative to control; summary of the method: as §1
[3] = target: Autotaxin (Homo sapiens) (UniProt Q13822); assay: Inhibition of autotaxin assessed as residual enzyme activity at 100 uM relative to control; summary of the method: as §1

SMILES | Activity [1] | Activity [2] | Activity [3]
CCCCCCCCCCCCCCCC(=O)N[C@@H](Cc1ccc(OCc2ncc(C)c(OC)c2C)cc1)C(F)CP(=O)(O)O (stereo not given in full) | 59% | 22% | 11%
CCCCCCCCCCCCCCCC(=O)N[C@@H](Cc1cn(Cc2ccccc2)c2ccccc12)C(O)CP(=O)(O)O (mixture of isomers) | 80% | 35% | 28%
CCCCCCCCCCCCCCCC(=O)N[C@@H](C(C)C)C(O)CP(=O)(O)O (single isomer, unassigned; diastereomer a) | 115% | 57% | 13%
CCCCCCCCCCCCCCCC(=O)NCC(=O)CP(=O)(O)O | 79% | 95% | 76%
CCCCCCCCCCCCCCCC(=O)N1CCCC1C(O)CP(=O)(O)O (stereo not given) | 83% | 43% | 16%
CCCCCCCCCCCCCCCC(=O)N[C@@H](C(C)C)C(O)CP(=O)(O)O (stereo in doubt; 32) | 72% | 78% | 23%
CCCCCCCCCCCCCCCC(=O)N[C@@H](CC(C)C)C(=O)CP(=O)(O)O | 89% | 48% | 25%
CCCCCCCCCCCCCCCC(=O)N[C@@H](C)C(=O)CP(=O)(O)O | 60% | 67% | 72%
CCCCCCCCCCCCCCCC(=O)N[C@@H](CC(C)C)C(O)CP(=O)(O)O (single isomer, unassigned; diastereomer b) | 93% | 64% | 52%
CCCCCCCCCCCCCCCC(=O)N[C@@H](COCc1ccccc1)C(O)CP(=O)(O)O (stereo in doubt; 45) | 83% | 41% | 19%
CCCCCCCCCCCCCCCC(=O)N[C@@H](Cc1cn(Cc2ncc(C)c(OC)c2C)c2ccccc12)C(O)CP(=O)(O)O (mixture of isomers) | 64% | 28% | 13%
CCCCCCCCCCCCCCCC(=O)N[C@@H](Cc1c[nH]c2ccccc12)C(=O)CP(=O)(O)O | 91% | 70% | 28%
CCCCCCCCCCCCCCCC(=O)N[C@@H](Cc1ccccc1)C(O)CP(=O)(O)O (single isomer, unassigned; diastereomer a) | 88% | 70% | 70%
CCCCCCCCCCCCCCCC(=O)N1CCCC1C(=O)CP(=O)(O)O (stereo not given) | 49% | 18% | 9%
CCCCCCCCCCCCCCCC(=O)N[C@@H](Cc1ccc(OCc2ncc(C)c(OC)c2C)cc1)CC(F)P(=O)(O)O (mixture of isomers) | 74% | 68% | 25%

Results, then the molecule that gave them:

Activity [1] | Activity [2] | Activity [3] | SMILES
78% | 46% | 61% | CCCCCCCCCCCCCCCC(=O)N[C@@H](COCc1ccccc1)C(O)CP(=O)(O)O (single isomer, unassigned; diastereomer b)
88% | 88% | 56% | CCCCCCCCCCCCCCCC(=O)NCC(O)CP(=O)(O)O (stereo not given)
109% | 77% | 24% | CCCCCCCCCCCCCCCC(=O)N[C@H](C(=O)CP(=O)(O)O)C(C)C
73% | 68% | 87% | CCCCCCCCCCCCCCCC(=O)N[C@@H](Cc1ccc(OCc2ncc(C)c(OC)c2C)cc1)C[C@H](O)P(=O)(O)O
92% | 99% | 67% | CCCCCCCCCCCCCCCC(=O)N[C@@H](Cc1ccccc1)C(O)CP(=O)(O)O (stereo in doubt; 37)
50% | 14% | 25% | CCCCCCCCCCCCCCCC(=O)N[C@@H](C)C(O)CP(=O)(O)O (mixture of isomers)
71% | 70% | 53% | CCCCCCCCCCCCCCCC(=O)N[C@@H](Cc1ccc(OCc2ncc(C)c(OC)c2C)cc1)C[C@@H](O)P(=O)(O)O
88% | 51% | 25% | CCCCCCCCCCCCCCCC(=O)N[C@@H](Cc1c[nH]c2ccccc12)C(O)CP(=O)(O)O (single isomer, unassigned; diastereomer a)
68% | 53% | 23% | CCCCCCCCCCCCCCCC(=O)N[C@@H](CC(C)C)C(O)CP(=O)(O)O (single isomer, unassigned; diastereomer a)
93% | 75% | 26% | CCCCCCCCCCCCCCCC(=O)N[C@@H](Cc1c[nH]c2ccccc12)C(O)CP(=O)(O)O (stereo in doubt; 42)
